High-throughput results as filed in PubChem.
In the library only some 1.8% were active in any assay of this set; here they are far more common.
Autophagy mod: autophagy modulation, high-content screen; 190,000 tested, 0.98% active; calls only at 10 µM (by protocol); MEF GFP-LC3 puncta imaging; test concentration mostly 10 µM;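 active = percentage of spot-positive cells more than 3 SD above its plate mean, without a fluorescence outlier flag or 80% toxicity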;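 also: spot-positive cell cutoff set from DMSO-treated cells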
Dynein transport: dynein cargo transport inhibition. 3617.4 mouse cells, GR-EGFP nuclear translocation imaging; test concentration mostly 20 µM; stimulated with dexamethasone, 1 µM; stronger effect = lower value. z-score, hits read low. 220,000 tested, 0.47% active. AID 1381;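 active = plate z-score of nuclear minus cytoplasmic receptor signal below a set negative limit, without overly bright fluorescence or cell loss, cut at about -3.5 in these data, passing the limit was not always enough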;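 also: z-score of nuclear minus cytoplasmic ring GR-EGFP intensity difference per well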
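Schedule: 48 h induction, then 1 h compound, then 30 min agonist, 37 °C. Buffer or medium: tetracycline-free induction medium containing charcoal-stripped FBS. Reagent: 1.0 µM final dexamethasone stimulus. Evaluation: nuclear versus cytoplasmic GR-EGFP signal, averaged per well. Signal: high-content fluorescence imaging after fixation.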
TNF necrop inh: TNF-alpha cell death inhibition in Jurkat FADD-/- cells; Jurkat FADD-/- TNF necroptosis rescue, ATP luminescence, 24 h; 0 = TNF only, 100 = no-TNF cells; activation (protection from cell death), % at 10 µM; 220,000 tested, 0.068% active;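 active = activation, meaning protection from cell death, of at least 50% relative to plate controls; inactive = activation below 50%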;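 also: necroptosis triggered by 40 ng/mL TNF-alpha added together with compound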
MDM2 E3 inh: inhibitors of human Mdm2 E3 ubiquitin ligase; Q00987; cell-based MDM2 ubiquitination luciferase reporter, 2 h; 0 = plate control, 100 = twice control, blank-subtracted; signal enhancement, % at 5 µM; 210,000 tested, 0.11% active;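 active = signal enhancement of 30% or more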;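 also: luminescence tracks abundance of the self-degrading MDM2-luciferase fusion protein; higher signal means inhibition of MDM2 E3 ligase activity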
Target sequence (Q00987 whole entry, looked up, the tested form may be a part): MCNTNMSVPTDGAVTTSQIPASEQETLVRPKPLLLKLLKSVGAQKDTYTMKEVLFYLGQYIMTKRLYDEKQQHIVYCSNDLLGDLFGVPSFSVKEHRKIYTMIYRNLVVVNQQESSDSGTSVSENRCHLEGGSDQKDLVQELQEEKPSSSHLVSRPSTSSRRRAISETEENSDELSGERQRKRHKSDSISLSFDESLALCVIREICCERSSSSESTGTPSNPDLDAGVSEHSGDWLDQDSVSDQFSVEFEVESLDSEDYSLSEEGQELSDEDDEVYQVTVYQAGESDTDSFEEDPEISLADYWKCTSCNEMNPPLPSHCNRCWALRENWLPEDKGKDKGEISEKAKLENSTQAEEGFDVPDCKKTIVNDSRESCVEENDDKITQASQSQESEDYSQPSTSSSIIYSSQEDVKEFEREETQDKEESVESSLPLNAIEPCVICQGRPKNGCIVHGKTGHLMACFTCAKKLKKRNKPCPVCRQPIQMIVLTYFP
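Assay system: mammalian cells stably expressing self-ubiquitinating, self-degrading MDM2 E3–luciferase fusion. Quantity: 2000 cells in each well. Medium: DMEM culture medium. Compound dosing: single-point 5 µM. Timing: cell settling 4 h, compound treatment 2 h, both 37 °C. Technique: luciferase luminescence. Read-out basis: percent signal gain over controls, blank-subtracted. Benchmarks: plate controls and plate blanks.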
L929 necroptosis: blocks zVAD induced death of L929 cells | L929 zVAD necroptosis rescue, ATP luminescence, 24 h; with zVAD 60 µM | AID 1377 | 220,000 tested, 0.38% active | viability rescue, % at 10 µM;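 active = activation, scaled between plate controls, above about 75%, limit read from the data; inactive = activation under that limit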;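 also: 0% = zVAD with DMSO and 100% = DMSO alone without zVAD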
* hit, by the source's call; i = inactive; x = no result given; + = active, no number.

SMILES | Autophagy mod | Dynein transport | TNF necrop inh | MDM2 E3 inh | L929 necroptosis
COC(=O)c1sc2cc([N+](=O)[O-])cc(SCC(C)C)c2c1N | + | -0.53 | 1 | 13 | 0
CSc1nnc(C)c(=O)n1COC(=O)/C=C/c1ccc2c(c1)OCO2 | i | 0.086 | -1 | -5 | 4
Cc1ccc(C(C(=O)NCc2ccco2)N(C(=O)CNC(=O)c2cccs2)c2c(C)cc(C)cc2C)cc1 (stereo unspecified) | + | -0.49 | -10 | -3 | 0
CSc1nc(-c2ccco2)nn1C(=O)c1cccs1 | i | -0.61 | -1 | -22 | 1
O=C(c1ccco1)N1CCN(Cc2nc(-c3cccs3)no2)CC1 | i | 2 | 1 | -7 | 0
COc1ccc(NC(=O)/C(Cl)=C(/Cl)S(=O)Cc2ccc(Cl)cc2)cn1 (stereo unspecified) | i | -5.4* | -14 | 39* | 14
Nc1cc(=O)[nH]c(N2CCN(c3ccccc3)CC2)n1 | + | 1.5 | -1 | 2 | 1
O=C1S/C(=C\c2ccc(N3CCOCC3)o2)C(=O)N1Cc1c(F)cccc1Cl | i | -1.5 | -9 | -9 | 2
Cc1ccccc1OCc1n(CC(=O)OC2CC(C)CCC2C(C)C)c2ccccc2[n+]1C (stereo unspecified) | + | -1.7 | -11 | -24 | 19
CC1CCN(CCCNC(=O)c2ccc(Cn3c(=S)[nH]c4ccc(Br)cc4c3=O)cc2)CC1 | i | 0.66 | -6 | -8 | 6
O=C(Cc1ccccc1)NNC(=O)c1ccc(NC(=O)c2ccccc2)cc1 | i | 0.24 | 1 | -16 | 62
C/C(=N\NC(=O)c1ccccc1)c1ccc(N2CCOCC2)cc1 | i | -3.6* | 0 | 5 | -1
COc1ccc(-c2onc3ccc(Cl)cc23)cc1OC | i | 1.2 | -6 | x | 75*
Cc1cc(C)c(S(=O)(=O)NCC2CCC(C(=O)NCc3ccccn3)CC2)c(C)c1 (stereo unspecified) | i | -0.47 | 0 | -15 | -1
C=CCNc1sc(C(=O)c2ccc(Br)s2)c(N)c1C#N | + | -0.36 | 1 | -20 | 0
Cn1nc([N+](=O)[O-])nc1Sc1nnc(-c2ccccc2)o1 | i | -3.7* | -11 | -7 | -1
Cc1ccc2c(c1)Oc1ccc(NC(=O)CCl)cc1C(=O)N2 | + | 0.3 | -15 | -5 | 11
Clc1ccc(-n2cc(COCc3ccccc3)nn2)cc1 | i | -0.91 | 0 | -33 | 1
Cc1ccc(Nc2c(-c3cccnc3)nc3ccc(Br)cn23)cc1 | + | 0.32 | -1 | -5 | 0
COc1ccc(-c2cc(C(=O)NCc3cccs3)no2)cc1 | x | -0.47 | 5 | -19 | 0
N#Cc1c(NC(=O)C2CC(Cl)=CCC2C(=O)O)sc2c1CCCC2 (stereo unspecified) | i | -0.16 | -1 | -6 | 2
O=C(CSc1nc2ncc(Cl)cc2[nH]1)NCC(=O)Nc1ccc(F)c(F)c1F | x | 0.45 | 1 | -16 | 1
O/N=C1\CCCc2c1nc(-c1ccccc1F)n2O | x | -1.6 | 1 | -17 | 0
Cc1cc(NC(=O)c2ccc(S(=O)(=O)N3CCCC3)cc2)nc2c1c(=O)oc1ccccc12 | + | 0.24 | -4 | -7 | 0
NC(=O)c1ccc(NC(=O)CSc2nnc(-c3ccccn3)n2N)cc1 | i | -1.3 | 1 | 5 | 5
SMILES | Autophagy mod | Dynein transport | TNF necrop inh | MDM2 E3 inh | L929 necroptosis
N=c1c2c(-c3ccccc3)c(-c3ccccc3)n(Cc3ccco3)c2ncn1Cc1ccco1 | + | -1 | -8 | 0 | 20
CCN(CCCNC(=O)CCCOc1cc(=O)n(C)c2ccccc12)Cc1ccccc1 | i | -1 | -4 | -93 | 0
COC(=O)Nc1ccc(S(=O)(=O)N2CCC(C(=O)N3CCCC(C)C3)CC2)cc1 (stereo unspecified) | i | 0.47 | 0 | -25 | 6
CC1=C(C)/C(=N\OS(=O)(=O)c2ccc(C)cc2)C=CC1=O | i | -3.7* | -12 | 20 | 0
Cc1cs/c(=N\N=C2CCCCC2)n1Cc1ccco1 | i | 0.38 | 2 | -1 | 0
C/C(=N\N1CCN(C)CC1)c1ccc(OC(F)F)cc1 | + | 0.17 | 0 | -6 | 0
Cc1cccc(C2c3[nH]c4ccccc4c3CCN2Cc2cccn2-c2ncccn2)c1 (stereo unspecified) | i | -1.5 | -5 | -6 | 0
O=C(COc1ncnc2ccccc12)NCC1CCCO1 (stereo unspecified) | + | 1.8 | 0 | -5 | 1
COc1cc(/C=C2/C(=N)N3OC(C)=CC3=NC2=O)ccc1OC(=O)c1ccco1 | i | -0.24 | 2 | 32* | 6
O=c1[nH]c(/C=C2\C=Nc3ccccc32)c(O)n1Cc1ccccc1F | + | -1.3 | -9 | -1 | 11
Cc1ccn2c(NC(=O)C(C)(C)Oc3ccc(Cl)cc3)c(-c3cccs3)nc2c1 | i | -0.58 | 1 | -11 | 1
Cc1ccc(/C=C2\C(=O)ON=C2c2ccccc2)o1 | i | 0.76 | -1 | -24 | 2
CCNc1nc(NC(C)CC)nc(Oc2ccc(OCC)nn2)n1 (stereo unspecified) | i | -0.99 | -7 | -5 | 75
CCOC(=O)c1c(-c2ccccc2)oc2ccc(OCC)cc12 | i | -0.37 | 2 | -14 | x
N#CCCCN1C(=O)C(O)(CC(=O)c2ccc3c(c2)OCCO3)c2ccccc21 (stereo unspecified) | i | -0.36 | -1 | -24 | -1
COc1ccc(-c2csc(/C(C#N)=C/Nc3cc4oc5ccccc5c4cc3OC)n2)cc1 | + | -0.79 | 0 | -1 | 0
Cc1cc(/C=C2\SC(=S)N(Cc3ccco3)C2=O)c(C)n1-c1ccccc1 | + | -2.1 | 3 | -49 | 3
CCC(CC)C(=O)Nc1cc(Cl)ccc1C | i | -0.64 | 0 | -1 | 1
Cc1c(C(=O)Nc2cccc(Cl)c2)c2ccccn2c1CCc1ccncc1 | + | -0.35 | -3 | -16 | 5
Cc1nc(NC(=O)/C=C/c2ccco2)sc1C | i | -0.44 | -4 | -14 | -1
CN1C(=CC=C2C=C(I)C(=O)C(I)=C2)C(C)(C)c2ccccc21 | x | -0.37 | -26 | 1 | -3
CCN(CC)CCSc1nc(O)c(Cc2ccccc2)c(=O)n1-c1ccccc1 | i | -0.18 | 1 | -6 | 2
COc1ccc2nc(/C(C#N)=C\c3ccc(Oc4ccc([N+](=O)[O-])cn4)cc3)[nH]c2c1 | + | -0.34 | 5 | -6 | 4
CCN1CCN(CCCOc2ccc(-c3ccccc3)cc2)CC1 | + | 7.7 | 0 | -19 | 0
CCCCNc1n[n+](C)c(-c2cccc(C)c2)s1 | x | 0.4 | 3 | 35* | -1
Cc1onc(-c2c(Cl)cccc2Cl)c1CO/N=C(\C#N)c1c(Cl)cccc1Cl | x | -1.1 | 0 | -11 | 0
